Series [1] has as its system Human immunodeficiency virus 2. As to the kind of experiment: Antiviral activity against wild type Human immunodeficiency virus 2 ROD infected in human MT4 cells assessed as protection against virus-induced cytotoxicity after 5 days by MTT assay. The format is functional, organism-based. The note with it: Human immunodeficiency virus 2, ISOLATE ROD, MT4, 120 h. In a few lines:
(§1)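 MT-4 cells, spun 5 min at 1000 rpm, were resuspended at 6 × 10⁵ cells/mL and infected with HIV-1 IIIB or HIV-2 ROD. Compounds were added at the start in serial fivefold dilutions, in triplicate wells. Viability was read by MTT reduction at 540 and 690 nm five days post-infection. EC₅₀ is the concentration giving 50% protection from viral cytopathic effect, using the median OD of three wells.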

Series [2] relates to Human immunodeficiency virus 1. As to the kind of experiment: Antiviral activity against wild type Human immunodeficiency virus 1 3B infected in human MT4 cells assessed as protection against virus-induced cytotoxicity after 5 days by MTT assay. The series is classed as functional, organism-based. The following applies: MT4, 120 h. In short, it runs like this: as §1
The test system of series [3] is Human immunodeficiency virus 2. Description: Antiviral activity against Human immunodeficiency virus 2 ROD infected in human MT4 cells assessed as inhibition of viral replication. The series is classed as functional, organism-based. The note with it: ISOLATE ROD. In short, it runs like this:
as §1

Series [4] is described as follows: Selectivity index, ratio of CC50 for human MT4 cells to EC50 for wild type Human immunodeficieny virus 1 3B infected in human MT4 cells. The format is toxicity, cell-based. The following applies: read-out: Ratio CC50/EC50. In short, it runs like this: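 SI is CC₅₀ in mock-infected MT-4 cells divided by EC₅₀ against HIV-1 IIIB, both from 5-day MTT assays in triplicate wells.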

A short description of series [5]: Cytotoxic activity against human MT4 cells assessed as viability of mock-infected cells after 5 days by MTT assay. The format is cell-based. In short, it runs like this: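 Mock-infected, exponentially growing MT-4 cells (6 × 10⁵ cells/mL) were exposed to serial fivefold compound dilutions in triplicate wells. After 5 days, viability was read by MTT formazan absorbance at 540 and 690 nm. CC₅₀ is the concentration that lowered OD540 of the mock-infected control by 50%, using the median OD of three wells.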

Series [6] addresses Human immunodeficiency virus type 1 reverse transcriptase (Human immunodeficiency virus 1, UniProt Q72547). As to the kind of experiment: Inhibition of HIV1 wild type RT using poly(rA)/oligo(dT)15 homopolymer template after 1 hrs by ELISA. In a few lines:
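Wild-type HIV-1 RT was run on a poly(rA)/oligo(dT)₁₅ template, with oligo(dT) immobilized on plates and biotin-dUTP incorporated, 1 h at 37 °C. After Tris-HCl pH 7.5 washes, incorporated biotin was detected colorimetrically by streptavidin–alkaline phosphatase with PNPP (1 mg/mL, pH 9.5), 30 min at 37 °C, stopped with 0.5 M NaOH.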

Calls of active or inactive are those of the source. The calls are words filed in the database; no cut-off is given here.

In the case of `O=c1cc(CN2CCCc3ccccc32)nc(SCc2ccc([N+](=O)[O-])cc2)[nH]1`, the EC50 in series [1] was > 73.9 µM; in series [2], ≥ 49.5 µM. Besides, in series [3], the inhibition result was “inactive”. Moreover, the selectivity ratio in series [4] was ≤ 2. In addition, the CC50 at 120 h in series [5] came to 73.9 µM.

In the case of `Cc1ccc(C(=O)CSc2nc(CN3CCCc4ccccc43)cc(=O)[nH]2)cc1`, the EC50 in series [1] was > 156 µM; in series [2] it was 28 µM. Besides, the inhibition entry in series [3] was “inactive”. Further, the selectivity ratio in series [4] came out at 6. For the same compound, the CC50 at 120 h in series [5] was found to be 156 µM.

As to `CCc1c(CN2CCCc3ccccc32)nc(SCc2ccc(C#N)cc2)[nH]c1=O`, the EC50 was > 59.7 µM in series [1] and 0.48 µM in series [2]. Further, the inhibition entry in series [3] is “inactive”. Moreover, in series [4], the selectivity ratio turned out to be 125. Also, in series [5], the CC50 at 120 h is 59.7 µM.

As for `CCc1c(CN2CCCc3ccccc32)nc(SCC(=O)c2ccc(Cl)cc2)[nH]c1=O`, the EC50 in series [1] is > 275 µM; in series [2], 1.01 µM. Moreover, in series [3], the inhibition result is “inactive”. In series [4], the selectivity ratio came to 249. In series [5], the CC50 at 120 h came out at 275 µM.

In the case of `O=c1cc(CN2CCCc3ccccc32)nc(SCc2ccc(F)cc2)[nH]1`, the EC50 in series [1] was > 182 µM; in series [2] it was 29.7 µM. Also, the inhibition entry in series [3] is “inactive”. The selectivity ratio in series [4] worked out at 6. In addition, in series [5], the CC50 at 120 h was determined as 182 µM.

In the case of `Cc1ccc(CSc2nc(CN3CCCc4ccccc43)c(C)c(=O)[nH]2)cc1`, the EC50 in series [1] is > 86.2 µM; in series [2], ≥ 86.2 µM. For the same compound, the inhibition result in series [3] was “inactive”. The selectivity ratio in series [4] is ≤ 1. For the same compound, in series [5], the CC50 at 120 h was ≥ 86.2 µM.

For the compound `CCc1c(CN2CCCc3ccccc32)nc(SCC(=O)c2ccccc2)[nH]c1=O`, the EC50 in series [1] is > 298 µM; in series [2], 0.24 µM. In addition, the IC50 in series [6] was 30.7 µM. Besides, the inhibition result in series [3] was “inactive”. The selectivity ratio in series [4] worked out at 1220. Moreover, the CC50 at 120 h in series [5] was 298 µM.

As for `N#Cc1ccc(C(=O)CSc2nc(CN3CCCc4ccccc43)cc(=O)[nH]2)cc1`, the EC50 in series [1] and in series [2] was > 197 µM each time. Besides, the inhibition entry in series [3] is “inactive”. Besides, the selectivity ratio in series [4] was > 1. Also, the CC50 at 120 h in series [5] is > 197 µM.

With `Cc1c(CN2CCCc3ccccc32)nc(SCc2ccc([N+](=O)[O-])cc2)[nH]c1=O`, the EC50 in series [1] was > 76.9 µM; in series [2], 1.88 µM. Further, the inhibition result in series [3] was “inactive”. The selectivity ratio in series [4] was 41. The CC50 at 120 h in series [5] turned out to be 76.9 µM.

For `CCc1c(CN2CCCc3ccccc32)nc(SCc2ccccc2)[nH]c1=O`, the EC50 in series [1] and in series [2] was > 4.8 µM each time. Also, the inhibition entry in series [3] is “inactive”. Also, the selectivity ratio in series [4] was < 1. Besides, the half-maximal cytotoxic concentration (CC50) at 120 h in series [5] amounted to 4.8 µM.

Take `Cc1ccc(CSc2nc(CN3CCCc4ccccc43)cc(=O)[nH]2)cc1`: the EC50 in series [1] and in series [2] was > 64.3 µM each time. In series [3], the inhibition entry was “inactive”. Further, the selectivity ratio in series [4] was < 1. The CC50 at 120 h in series [5] was determined as 64.3 µM.

In the case of `O=c1cc(CN2CCCc3ccccc32)nc(SCc2ccccc2)[nH]1`, the 50% effective concentration (EC50) is > 94.2 µM in series [1] and ≥ 32.2 µM in series [2]. The inhibition entry in series [3] was “inactive”. In addition, the selectivity ratio in series [4] was ≤ 3. For the same compound, in series [5], the CC50 at 120 h is 94.2 µM.

These data come from ChEMBL document CHEMBL1806391, “Synthesis and biological evaluation of novel 5-alkyl-2-arylthio-6-((3,4-dihydroquinolin-1(2H)-yl)methyl)pyrimidin-4(3H)-ones as potent non-nucleoside HIV-1 reverse transcriptase inhibitors” (Bioorg Med Chem, 2011).
